{"source": "ChEMBL document CHEMBL1143103", "about": "“2-Hydroxyphenacyl azoles and related azolium derivatives as antifungal agents” (Bioorg Med Chem Lett, 2008)", "key": {"Microsporum": {"tested_on": "Microsporum", "assay": "Antifungal activity against Microsporum gypseum PTCC 5070 after 168 hrs by agar dilution method", "type": "functional", "outline": "(§1)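 Agar dilution on Sabouraud Dextrose Agar. Plates prepared in triplicate and incubated at 30 °C: yeasts about 24–48 h, moulds about 72 h, dermatophytes about 168 h. MIC taken as the lowest concentration with no growth, in µg/mL. Footnote states duplicate determinations.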"}, "Aspergillus niger": {"tested_on": "Aspergillus niger", "assay": "Antifungal activity against Aspergillus niger PTCC 5012 after 72 hrs by agar dilution method", "type": "functional", "outline": "as §1"}, "Candida albicans": {"tested_on": "Candida albicans", "assay": "Antifungal activity against Candida albicans PTCC 5027 after 24 to 48 hrs by agar dilution method", "type": "functional", "outline": "as §1"}, "Saccharomyces cerevisiae": {"tested_on": "Saccharomyces cerevisiae", "assay": "Antifungal activity against Saccharomyces cerevisiae PTCC 5177 after 24 to 48 hrs by agar dilution method", "type": "functional", "outline": "as §1"}, "[1]": {"assay": "Cytotoxicity against mouse NIH/3T3 cells after 72 hrs by MTT colorimetric assay", "type": "cell-based", "settings": "NIH3T3, 72 h", "outline": "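NIH/3T3 cells in exponential growth were trypsinized and seeded at 5 × 10^4 cells/mL in complete medium. Serial dilutions were added, each in triplicate, with untreated cells as the viability control. After 72 h incubation, MTT (5 mg/mL solution) was added for 1 h. Medium was replaced with DMSO and absorbance read at 492 nm. IC50 was taken from dose-response curves against control; mean ± SD of triplicates.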"}}, "data": [{"smiles": "O=C(Cn1ccnc1)c1ccc(Cl)cc1O", "values": [{"measurement": "MIC", "setting": "Microsporum", "value": 32, "unit": "mg/L"}, {"measurement": "MIC", "setting": "Aspergillus niger", "value": 64, "unit": "mg/L"}, {"measurement": "MIC", "setting": "Candida albicans", "value": 64, "unit": "mg/L"}, {"measurement": "MIC", "setting": "Saccharomyces cerevisiae", "value": 0.25, "unit": "mg/L"}]}, {"smiles": "COc1ccc(C(=O)Cn2ccnc2)c(O)c1", "values": [{"measurement": "MIC", "setting": "Microsporum", "value": 8, "unit": "mg/L"}, {"measurement": "MIC", "setting": "Aspergillus niger", "value": 16, "unit": "mg/L"}, {"measurement": "MIC", "setting": "Candida albicans", "value": 8, "unit": "mg/L"}, {"measurement": "IC50", "setting": "[1]", "value": 221, "unit": "mg/L"}, {"measurement": "MIC", "setting": "Saccharomyces cerevisiae", "value": 0.25, "unit": "mg/L"}]}, {"smiles": "O=C(Cn1cncn1)c1ccccc1O", "values": [{"measurement": "MIC", "setting": "Microsporum", "value": 64, "unit": "mg/L"}, {"measurement": "MIC", "setting": "Aspergillus niger", "value": 32, "unit": "mg/L"}, {"measurement": "MIC", "setting": "Candida albicans", "value": 64, "unit": "mg/L"}, {"measurement": "MIC", "setting": "Saccharomyces cerevisiae", "value": 64, "unit": "mg/L"}]}, {"smiles": "O=C(Cn1cncn1)c1ccc(Cl)cc1O", "values": [{"measurement": "MIC", "setting": "Microsporum", "value": 16, "unit": "mg/L"}, {"measurement": "MIC", "setting": "Aspergillus niger", "value": 16, "unit": "mg/L"}, {"measurement": "MIC", "setting": "Candida albicans", "value": 32, "unit": "mg/L"}, {"measurement": "MIC", "setting": "Saccharomyces cerevisiae", "value": 64, "unit": "mg/L"}]}, {"smiles": "COc1ccc(C(=O)Cn2cncn2)c(O)c1", "values": [{"measurement": "MIC", "setting": "Microsporum", "value": 16, "unit": "mg/L"}, {"measurement": "MIC", "setting": "Aspergillus niger", "value": 32, "unit": "mg/L"}, {"measurement": "MIC", "setting": "Candida albicans", "value": 8, "unit": "mg/L"}, {"measurement": "IC50", "setting": "[1]", "value": 222, "unit": "mg/L"}, {"measurement": "MIC", "setting": "Saccharomyces cerevisiae", "value": 8, "unit": "mg/L"}]}, {"smiles": "COc1ccc(C(=O)Cn2c[n+](N)cn2)c(O)c1.[Br-]", "values": [{"measurement": "MIC", "setting": "Microsporum", "value": 8, "unit": "mg/L"}, {"measurement": "MIC", "setting": "Aspergillus niger", "value": 16, "unit": "mg/L"}, {"measurement": "MIC", "setting": "Candida albicans", "value": 2, "unit": "mg/L"}, {"measurement": "IC50", "setting": "[1]", "value": 254, "unit": "mg/L"}, {"measurement": "MIC", "setting": "Saccharomyces cerevisiae", "value": 4, "unit": "mg/L"}]}, {"smiles": "O=C(Cn1c[n+](CC(=O)c2ccc(Cl)cc2O)cn1)c1ccc(Cl)cc1O.[Br-]", "values": [{"measurement": "MIC", "setting": "Microsporum", "value": 32, "unit": "mg/L"}, {"measurement": "MIC", "setting": "Aspergillus niger", "value": 64, "unit": "mg/L"}, {"measurement": "MIC", "setting": "Candida albicans", "value": 32, "unit": "mg/L"}, {"measurement": "MIC", "setting": "Saccharomyces cerevisiae", "value": 8, "unit": "mg/L"}]}, {"smiles": "O=C(Cn1cnnc1)c1ccc(Cl)cc1O", "values": [{"measurement": "MIC", "setting": "Microsporum", "value": 64, "unit": "mg/L"}, {"measurement": "MIC", "setting": "Aspergillus niger", "value": 32, "unit": "mg/L"}, {"measurement": "MIC", "setting": "Candida albicans", "value": 16, "unit": "mg/L"}, {"measurement": "MIC", "setting": "Saccharomyces cerevisiae", "value": 16, "unit": "mg/L"}]}, {"smiles": "N[n+]1cnn(CC(=O)c2ccccc2O)c1.[Br-]", "values": [{"measurement": "MIC", "setting": "Microsporum", "value": 32, "unit": "mg/L"}, {"measurement": "MIC", "setting": "Aspergillus niger", "value": 32, "unit": "mg/L"}, {"measurement": "MIC", "setting": "Candida albicans", "value": 64, "unit": "mg/L"}, {"measurement": "MIC", "setting": "Saccharomyces cerevisiae", "value": 32, "unit": "mg/L"}]}, {"smiles": "O/N=C(\\Cn1ccnc1)c1ccccc1O", "values": [{"measurement": "MIC", "setting": "Microsporum", "value": 64, "unit": "mg/L"}, {"measurement": "MIC", "setting": "Aspergillus niger", "value": 64, "unit": "mg/L"}, {"measurement": "MIC", "setting": "Candida albicans", "value": 32, "unit": "mg/L"}, {"measurement": "MIC", "setting": "Saccharomyces cerevisiae", "value": 32, "unit": "mg/L"}]}, {"smiles": "O=C(Cn1ccnc1)c1ccccc1O", "values": [{"measurement": "MIC", "setting": "Microsporum", "value": 64, "unit": "mg/L"}, {"measurement": "MIC", "setting": "Aspergillus niger", "value": 64, "unit": "mg/L"}, {"measurement": "MIC", "setting": "Candida albicans", "value": 64, "unit": "mg/L"}, {"measurement": "MIC", "setting": "Saccharomyces cerevisiae", "value": 64, "unit": "mg/L"}]}, {"smiles": "O=C(Cn1c[n+](CC(=O)c2ccccc2O)cn1)c1ccccc1O.[Br-]", "values": [{"measurement": "MIC", "setting": "Microsporum", "value": 16, "unit": "mg/L"}, {"measurement": "MIC", "setting": "Aspergillus niger", "value": 32, "unit": "mg/L"}, {"measurement": "MIC", "setting": "Candida albicans", "value": 16, "unit": "mg/L"}, {"measurement": "IC50", "setting": "[1]", "value": 47, "unit": "mg/L"}, {"measurement": "MIC", "setting": "Saccharomyces cerevisiae", "value": 1, "unit": "mg/L"}]}, {"smiles": "N[n+]1cnn(CC(=O)c2ccc(Cl)cc2O)c1.[Br-]", "values": [{"measurement": "MIC", "setting": "Microsporum", "value": 16, "unit": "mg/L"}, {"measurement": "MIC", "setting": "Aspergillus niger", "value": 32, "unit": "mg/L"}, {"measurement": "MIC", "setting": "Candida albicans", "value": 4, "unit": "mg/L"}, {"measurement": "IC50", "setting": "[1]", "value": 370, "unit": "mg/L"}, {"measurement": "MIC", "setting": "Saccharomyces cerevisiae", "value": 0.25, "unit": "mg/L"}]}, {"smiles": "O=C(Cn1cnnc1)c1ccccc1O", "values": [{"measurement": "MIC", "setting": "Microsporum", "value": 16, "unit": "mg/L"}, {"measurement": "MIC", "setting": "Aspergillus niger", "value": 16, "unit": "mg/L"}, {"measurement": "MIC", "setting": "Candida albicans", "value": 32, "unit": "mg/L"}, {"measurement": "MIC", "setting": "Saccharomyces cerevisiae", "value": 16, "unit": "mg/L"}]}, {"smiles": "COc1ccc(C(=O)Cn2c[n+](CC(=O)c3ccc(OC)cc3O)cn2)c(O)c1.[Br-]", "values": [{"measurement": "MIC", "setting": "Microsporum", "value": 16, "unit": "mg/L"}, {"measurement": "MIC", "setting": "Aspergillus niger", "value": 16, "unit": "mg/L"}, {"measurement": "MIC", "setting": "Candida albicans", "value": 8, "unit": "mg/L"}, {"measurement": "IC50", "setting": "[1]", "value": 98, "unit": "mg/L"}, {"measurement": "MIC", "setting": "Saccharomyces cerevisiae", "value": 4, "unit": "mg/L"}]}, {"smiles": "OC(Cn1cncn1)(Cn1cncn1)c1ccc(F)cc1F", "note": "[FLUCONAZOLE]", "values": [{"measurement": "MIC", "setting": "Microsporum", "value": 32, "unit": "mg/L"}, {"measurement": "MIC", "setting": "Aspergillus niger", "value": 32, "unit": "mg/L"}, {"measurement": "MIC", "setting": "Candida albicans", "value": 8, "unit": "mg/L"}, {"measurement": "IC50", "setting": "[1]", "value": 387, "unit": "mg/L"}, {"measurement": "MIC", "setting": "Saccharomyces cerevisiae", "value": 32, "unit": "mg/L"}]}, {"smiles": "Clc1ccc(COC(Cn2ccnc2)c2ccc(Cl)cc2Cl)c(Cl)c1", "note": "(stereo not given) [MICONAZOLE]", "values": [{"measurement": "MIC", "setting": "Microsporum", "value": 8, "unit": "mg/L"}, {"measurement": "MIC", "setting": "Aspergillus niger", "value": 2, "unit": "mg/L"}, {"measurement": "MIC", "setting": "Candida albicans", "value": 1, "unit": "mg/L"}, {"measurement": "MIC", "setting": "Saccharomyces cerevisiae", "value": 1, "unit": "mg/L"}]}]}
